Data on three molecules can be found in ChEMBL document CHEMBL1139378, “Dual integrin and gastrin-releasing peptide receptor targeted tumor imaging using 18F-labeled PEGylated RGD-bombesin heterodimer 18F-FB-PEG3-Glu-RGD-BBN” (J Med Chem, 2009).

Data set [1] in a line: Drug uptake in human PC3 cells xenografted mouse tumor at 3.7 MBq, iv after 30 mins by micro PET imaging. It is filed as ADME, organism-based, Neoplasm, PC-3. Conditions: in vivo, 0.5 h. An outline of the steps: (§1)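 PC-3 xenograft nude mice (tumors 100–300 mm³) were given ~3.7 MBq (100 μCi) i.v. by tail vein under isoflurane. Static 5-min scans were taken at 30 min, 1 and 2 h (n = 4), plus a 35-min dynamic scan starting 1 min pi in one mouse. Images were OSEM-reconstructed without attenuation correction. Tumor and organ %ID/g came from ROIs on decay-corrected coronal images, assuming 1 g/mL density.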
On the technique in general: A xenograft is tissue or cells of one species grown in another, often human tumour cells in immunodeficient mice.

The nature of data set [2]: Drug uptake in human PC3 cells xenografted mouse tumor at 3.7 MBq, iv after 60 mins by micro PET imaging. It counts as ADME, organism-based, Neoplasm, PC-3. Conditions: in vivo, 1 h. An outline of the steps: as §1
The nature of data set [3]: Drug uptake in human PC3 cells xenografted mouse tumor at 3.7 MBq, iv after 120 mins by micro PET imaging. It counts as ADME, organism-based, Neoplasm, PC-3. Conditions: in vivo, 2 h. An outline of the steps:
as §1

For data set [4], the system named is Liver. Nature of the data set: Drug uptake in human PC3 cells xenografted mouse liver at 3.7 MBq, iv after 30 mins by micro PET imaging. Conditions: in vivo, 0.5 h. It is filed as ADME, organism-based, PC-3. An outline of the steps: as §1
Data set [5] is described as follows: Ratio of drug uptake in tumor to blood from human PC3 cells xenografted mouse at 3.7 MBq, iv after 120 mins by micro PET imaging. It is filed as ADME, organism-based, PC-3. Conditions: tumour, 2 h. An outline of the steps: (§2)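 Tumor/nontumor ratios were calculated from ROI-derived %ID/g on decay-corrected 5-min static microPET scans at 2 h after ~3.7 MBq i.v. tracer in PC-3 xenograft nude mice (n = 4).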

The nature of data set [6]: Ratio of drug uptake in tumor to liver from human PC3 cells xenografted mouse at 3.7 MBq, iv after 120 mins by micro PET imaging. It is filed as ADME, organism-based, PC-3. Conditions: in vivo, 2 h. An outline of the steps:
as §2

A short description of data set [7]: Ratio of drug uptake in tumor to kidneys from human PC3 cells xenografted mouse at 3.7 MBq, iv after 120 mins by micro PET imaging. It is filed as ADME, organism-based, PC-3. Conditions: in vivo, 2 h. An outline of the steps:
as §2

Data set [8] can be described thus: Ratio of drug uptake in tumor to muscle from human PC3 cells xenografted mouse at 3.7 MBq, iv after 120 mins by micro PET imaging. It counts as ADME, organism-based, PC-3. Conditions: in vivo, 2 h. An outline of the steps: as §2
Data set [9] in a line: Drug uptake in human PC3 cells xenografted mouse tumor at 3.7 MBq, iv by micro PET imaging in presence of RGD. It is filed as ADME, organism-based, Neoplasm, PC-3. Conditions: in vivo. An outline of the steps:
(§3)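 PC-3 tumor-bearing mice were co-injected i.v. with 3.7 MBq tracer and a blocking dose of c(RGDyK) (10 mg/kg), Aca-BBN(7–14) (15 mg/kg), or both. A 5-min static microPET scan was taken at 1 h pi (n = 3), and ROI-derived %ID/g was measured on decay-corrected coronal images.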

Data set [10] can be described thus: Drug uptake in human PC3 cells xenografted mouse tumor at 3.7 MBq, iv by micro PET imaging in presence of BBN. It is filed as ADME, organism-based, Neoplasm, PC-3. Conditions: in vivo. An outline of the steps: as §3
The nature of data set [11]: Drug uptake in human PC3 cells xenografted mouse tumor at 3.7 MBq, iv by micro PET imaging in presence of RGD and BBN. It is filed as ADME, organism-based, Neoplasm, PC-3. Conditions: in vivo. An outline of the steps:
as §3

A short description of data set [12]: Drug uptake in human PC3 cells xenografted mouse tumor at 3.7 MBq, iv after 5 mins by micro PET imaging. It is filed as ADME, organism-based, Neoplasm, PC-3. Conditions: in vivo. An outline of the steps: as §1
Data set [13] in a line: Drug uptake in human PC3 cells xenografted mouse tumor at 3.7 MBq, iv after 15 mins by micro PET imaging. It is filed as ADME, organism-based, Neoplasm, PC-3. Conditions: in vivo, 0.25 h. An outline of the steps:
as §1

Data set [14] can be described thus: Biodistribution in human PC3 cells xenografted athymic nude mouse tumor at 0.74 MBq, iv after 1 hr. It is filed as ADME, organism-based, Neoplasm, PC-3. Conditions: in vivo. An outline of the steps: (§4)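 PC-3 human prostate carcinoma cells were grown in F-12K with 10% FBS, and 5×10^6 cells were injected s.c. into the right front flank of male athymic nude mice. Each mouse received 0.74 MBq (20 μCi) tracer and was sacrificed at 1 h pi. Tissues were wet-weighed and γ-counted against an injectate aliquot. Values are %ID/g normalized to 20 g body mass, mean ± SD, n = 4.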

The test system of data set [15] is Kidney. Nature of the data set: Biodistribution in human PC3 cells xenografted athymic nude mouse kidney at 0.74 MBq, iv after 1 hr. It is filed as ADME, organism-based, PC-3. Conditions: in vivo. An outline of the steps: as §4
Data set [16] concerns Blood. Nature of the data set: Biodistribution in human PC3 cells xenografted athymic nude mouse blood at 0.74 MBq, iv after 1 hr. It counts as ADME, organism-based, PC-3. Conditions: in vivo. An outline of the steps: as §4
The subject of data set [17] is Heart. Nature of the data set: Biodistribution in human PC3 cells xenografted athymic nude mouse heart at 0.74 MBq, iv after 1 hr. It counts as ADME, organism-based, PC-3. Conditions: in vivo. An outline of the steps: as §4
Data set [18] concerns Liver. Nature of the data set: Biodistribution in human PC3 cells xenografted athymic nude mouse liver at 0.74 MBq, iv after 1 hr. It is filed as ADME, organism-based, PC-3. Conditions: in vivo. An outline of the steps: as §4
Data set [19] has as its system Spleen. Nature of the data set: Biodistribution in human PC3 cells xenografted athymic nude mouse spleen at 0.74 MBq, iv after 1 hr. It counts as ADME, organism-based, PC-3. Conditions: in vivo. An outline of the steps:
as §4

For data set [20], the system named is Bone. The data set is described as follows: Biodistribution in human PC3 cells xenografted athymic nude mouse bone at 0.74 MBq, iv after 1 hr. It counts as ADME, organism-based, Bone element, PC-3. Conditions: in vivo. An outline of the steps: as §4
The test system of data set [21] is Muscle tissue. Nature of the data set: Biodistribution in human PC3 cells xenografted athymic nude mouse muscle at 0.74 MBq, iv after 1 hr. It counts as ADME, organism-based, PC-3. Conditions: in vivo. An outline of the steps:
as §4

Data set [22] relates to PC-3. Nature of the data set: Cellular uptake in human PC3 cells after 30 mins. Conditions: pc-3, 0.5 h. It is filed as ADME, cell-based. An outline of the steps:
(§5)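 PC-3 cells were seeded at 5×10^5 per well and left overnight, then PBS-rinsed and incubated with ~0.3 μCi/well radiotracer in culture medium at 37 or 4 °C for 15–120 min. Cells were washed with chilled PBS, trypsinized and γ-counted. Uptake is % of added radioactivity; two experiments, triplicate wells.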

In data set [23] the test system is PC-3. Nature of the data set: Cellular uptake in human PC3 cells after 15 mins. It is filed as ADME, cell-based. Conditions: pc-3, 0.25 h. An outline of the steps:
as §5

In data set [24] the test system is PC-3. Nature of the data set: Cellular uptake in human PC3 cells after 60 mins. It counts as ADME, cell-based. Conditions: pc-3, 1 h. An outline of the steps: as §5
The subject of data set [25] is PC-3. The data set is described as follows: Cellular uptake in human PC3 cells after 120 mins. It counts as ADME, cell-based. Conditions: pc-3, 2 h. An outline of the steps:
as §5

The subject of data set [26] is PC-3. The data set is described as follows: Inhibition of cellular uptake in human PC3 cells after 60 mins in presence of RGD. Conditions: pc-3, 1 h.
Data set [27] relates to PC-3. Nature of the data set: Inhibition of cellular uptake in human PC3 cells after 60 mins in presence of BBN. Conditions: pc-3, 1 h.
The subject of data set [28] is PC-3. The data set is described as follows: Inhibition of cellular uptake in human PC3 cells after 60 mins in presence of RGD and BBN. Conditions: pc-3, 1 h.
The target in data set [29] is Gastrin-releasing peptide receptor (Homo sapiens) (UniProt P30550). Nature of the data set: Displacement of [125I][Tyr4]BBN form gastrin-releasing peptide receptor in human PC3 cells.
Sequence of Gastrin-releasing peptide receptor (Homo sapiens) (P30550 whole entry, looked up): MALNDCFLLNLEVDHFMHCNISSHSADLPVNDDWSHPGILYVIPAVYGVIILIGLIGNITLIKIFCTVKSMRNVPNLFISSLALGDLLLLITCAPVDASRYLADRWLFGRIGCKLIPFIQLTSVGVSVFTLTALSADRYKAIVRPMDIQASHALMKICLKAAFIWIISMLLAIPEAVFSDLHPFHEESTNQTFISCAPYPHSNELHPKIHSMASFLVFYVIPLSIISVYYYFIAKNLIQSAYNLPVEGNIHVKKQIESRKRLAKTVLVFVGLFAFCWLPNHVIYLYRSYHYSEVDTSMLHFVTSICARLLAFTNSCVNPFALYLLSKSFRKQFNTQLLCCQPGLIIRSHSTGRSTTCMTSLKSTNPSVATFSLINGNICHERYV

Turning to `CSCC[C@@H](NC(=O)[C@H](CC(C)C)NC(=O)[C@@H](Cc1c[nH]cn1)NC(=O)CNC(=O)[C@H](NC(=O)[C@H](C)NC(=O)[C@@H](Cc1c[nH]c2ccccc12)NC(=O)[C@H](CCC(N)=O)NC(=O)CCCCCNC(=O)CC[C@H](NC(=O)COCCOCCOCCNC(=O)c1ccc([18F])cc1)C(=O)NCCCC[C@H]1NC(=O)[C@@H](CCCNC(=N)N)NC(=O)CNC(=O)[C@@H](CC(=O)O)NC(=O)[C@H](Cc2ccc(O)cc2)NC1=O)C(C)C)C(N)=O`, the Drug uptake in [1] came to 6.35 % ID/g; in data set [2] it was 4.41 % ID/g; in [3] it was 2.88 % ID/g; in data set [4], 2 % ID/g; in data set [9], 2.19 % ID/g; in data set [10] it was 1.58 % ID/g. Further, the Drug uptake in data set [11] is 0.43 % ID/g; in data set [12] it was 3.54 % ID/g; in data set [13] it was 4.86 % ID/g; in data set [14], 4 % ID/g; in data set [15] it was 4.87 % ID/g; in data set [16] it was 2 % ID/g. For the same molecule, the Drug uptake is reported as 2 % ID/g in data set [17]; 2 % ID/g in data set [18]; 2 % ID/g in [19]; 2 % ID/g in [20]; 2 % ID/g in data set [21]; 5.51% in data set [22]. The values for the Drug uptake in [23], in data set [24] and in data set [25] were 4.72%, 5.87% and 6.65%, respectively. Besides, the Ratio in data set [5] was determined as 8.1; in data set [6], 6.43; in [7] it was 1.44; in data set [8] it was 10.54. The results for the Inhibition in data set [26], in [27] and in [28] were 17.55%, 83.67% and 91.97%, respectively.

`CSCC[C@H](NC(=O)[C@H](CC(C)C)NC(=O)[C@H](Cc1c[nH]cn1)NC(=O)CNC(=O)[C@@H](NC(=O)[C@H](C)NC(=O)[C@H](Cc1c[nH]c2ccccc12)NC(=O)[C@H](CCC(N)=O)NC(=O)CCCCCNC(=O)CC[C@H](NC(=O)COCCOCCOCCN)C(=O)NCCCC[C@@H]1NC(=O)[C@H](CCCNC(=N)N)NC(=O)CNC(=O)[C@H](CC(=O)O)NC(=O)[C@@H](Cc2ccc(O)cc2)NC1=O)C(C)C)C(N)=O`: in data set [29], the IC50 is 85.4 nM.

`CSCC[C@@H](NC(=O)[C@H](CC(C)C)NC(=O)[C@@H](Cc1c[nH]cn1)NC(=O)CNC(=O)[C@H](NC(=O)[C@H](C)NC(=O)[C@@H](Cc1c[nH]c2ccccc12)NC(=O)[C@H](CCC(N)=O)NC(=O)CCCCCNC(=O)CC[C@H](NC(=O)COCCOCCOCCNC(=O)c1ccc(F)cc1)C(=O)NCCCC[C@H]1NC(=O)[C@@H](CCCNC(=N)N)NC(=O)CNC(=O)[C@@H](CC(=O)O)NC(=O)[C@H](Cc2ccc(O)cc2)NC1=O)C(C)C)C(N)=O` showed an IC50 in data set [29] (pc-3) of 73.3 nM.

The Inhibition is the change of the read-out against control, counted positive when it falls. Broadly, the IC50 is the concentration that gives 50% inhibition. Low readings indicate inhibition by little substance, high ones a need for much substance.
